Test results published in ChEMBL document CHEMBL2086275, “Docking studies, synthesis, characterization of some novel oxazine substituted 9-anilinoacridine derivatives and evaluation for their antioxidant and anticancer activities as topoisomerase II inhibitors” (Eur J Med Chem, 2012).
≈ marks a conversion by molar mass, not a printed value.

Assays:
Type in all cases: functional
[1] = Antioxidant activity assessed as hydrogen peroxide radical scavenging activity
[2] = Antioxidant activity assessed as inhibition of superoxide radical-induced NBT reduction by alkaline DMSO method
[3] = Antitumor activity against mouse DLA cells after 3 hrs by trypan blue dye exclusion assay
Method in brief: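 DLA cells were grown in the peritoneal cavity of albino mice (25-30 g) by i.p. injection of 1×10^6 cells/mL. Cells were harvested on day 15, washed three times in HBSS and adjusted to 2×10^6 cells/mL. Cells were exposed to graded drug concentrations in PBS (1:1 volume) for 3 h at 37 °C, 5% CO2. Viability was counted by haemocytometer after 1:1 mixing with 0.4% trypan blue, and % inhibition and CTC50 were calculated.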

Row | IC50 [1] | IC50 [2] | Compound | CC50 [3]
1 | 20.03 mg/L (≈ 39.2 µM) | 28.02 mg/L (≈ 54.8 µM) | NC1N=C(c2ccc(Cl)cc2Cl)C=C(c2ccc(Nc3c4ccccc4nc4ccccc34)cc2)O1 (configuration not stated) | 180 mg/L (≈ 352 µM)
2 | 18.06 mg/L (≈ 35.9 µM) | 28.01 mg/L (≈ 55.7 µM) | COc1ccc(C2=NC(N)OC(c3ccc(Nc4c5ccccc5nc5ccccc45)cc3)=C2)cc1OC (configuration not stated) | 190 mg/L (≈ 378 µM)
3 | 18.6 mg/L (≈ 106 µM) | 24.77 mg/L (≈ 141 µM) | O=C1O[C@H]([C@@H](O)CO)C(O)=C1O [ASCORBIC ACID] | 
4 | > 1000 mg/L | > 500 mg/L | O=C(/C=C/c1ccc(Cl)cc1)c1ccc(Nc2c3ccccc3nc3ccccc23)cc1 | 
5 | 17.23 mg/L (≈ 38.9 µM) | 22.27 mg/L (≈ 50.3 µM) | NC1N=C(c2ccccc2)C=C(c2ccc(Nc3c4ccccc4nc4ccccc34)cc2)O1 (configuration not stated) | 425 mg/L (≈ 960 µM)
6 | > 1000 mg/L | > 500 mg/L | O=C(/C=C/c1ccccc1Cl)c1ccc(Nc2c3ccccc3nc3ccccc23)cc1 | 

The remaining lines, values behind:

Row | Compound | IC50 [1] | IC50 [2] | CC50 [3]
7 | COc1cc(C2=NC(N)OC(c3ccc(Nc4c5ccccc5nc5ccccc45)cc3)=C2)ccc1O (configuration not stated) | 14.5 mg/L (≈ 29.7 µM) | 24.02 mg/L (≈ 49.2 µM) | 250 mg/L (≈ 512 µM)
8 | O=C(/C=C/c1cccc(Cl)c1)c1ccc(Nc2c3ccccc3nc3ccccc23)cc1 | > 1000 mg/L | > 500 mg/L | 
9 | NC1N=C(c2ccc([N+](=O)[O-])cc2)C=C(c2ccc(Nc3c4ccccc4nc4ccccc34)cc2)O1 (configuration not stated) | 24.03 mg/L (≈ 49.3 µM) | 47.5 mg/L (≈ 97.4 µM) | 725 mg/L (≈ 1490 µM)
10 | COc1cc(/C=C/C(=O)c2ccc(Nc3c4ccccc4nc4ccccc34)cc2)ccc1O | > 1000 mg/L | > 500 mg/L | 
11 | O=C(/C=C/c1ccccc1)c1ccc(Nc2c3ccccc3nc3ccccc23)cc1 | > 1000 mg/L | > 500 mg/L | 
12 | NC1N=C(c2ccc(Cl)cc2)C=C(c2ccc(Nc3c4ccccc4nc4ccccc34)cc2)O1 (configuration not stated) | 30.01 mg/L (≈ 62.9 µM) | 68.13 mg/L (≈ 143 µM) | 640 mg/L (≈ 1340 µM)
13 | NC1N=C(c2cccc([N+](=O)[O-])c2)C=C(c2ccc(Nc3c4ccccc4nc4ccccc34)cc2)O1 (configuration not stated) | 12 mg/L (≈ 24.6 µM) | 29.03 mg/L (≈ 59.5 µM) | 600 mg/L (≈ 1230 µM)
14 | O=C(/C=C/c1ccc(Cl)cc1Cl)c1ccc(Nc2c3ccccc3nc3ccccc23)cc1 | > 1000 mg/L | > 500 mg/L | 
15 | NC1N=C(c2ccccc2Cl)C=C(c2ccc(Nc3c4ccccc4nc4ccccc34)cc2)O1 (configuration not stated) | 25.01 mg/L (≈ 52.4 µM) | 32.05 mg/L (≈ 67.2 µM) | 590 mg/L (≈ 1240 µM)
16 | C/C=C/C(=O)c1ccc(Nc2c3ccccc3nc3ccccc23)cc1 | > 1000 mg/L | > 500 mg/L | 
17 | O=C(/C=C/c1ccc([N+](=O)[O-])cc1)c1ccc(Nc2c3ccccc3nc3ccccc23)cc1 | > 1000 mg/L | > 500 mg/L | 
18 | NC1N=C(c2cccc(Cl)c2)C=C(c2ccc(Nc3c4ccccc4nc4ccccc34)cc2)O1 (configuration not stated) | 36.01 mg/L (≈ 75.5 µM) | 37.43 mg/L (≈ 78.5 µM) | 820 mg/L (≈ 1720 µM)
19 | CC1=NC(N)OC(c2ccc(Nc3c4ccccc4nc4ccccc34)cc2)=C1 (configuration not stated) | 14.2 mg/L (≈ 37.3 µM) | 26.3 mg/L (≈ 69.1 µM) | 140 mg/L (≈ 368 µM)
20 | COc1ccc(/C=C/C(=O)c2ccc(Nc3c4ccccc4nc4ccccc34)cc2)cc1OC | > 1000 mg/L | > 500 mg/L | 
21 | O=C(/C=C/c1cccc([N+](=O)[O-])c1)c1ccc(Nc2c3ccccc3nc3ccccc23)cc1 | > 1000 mg/L | > 500 mg/L | 
